Compounds with a hit are over-represented: about 2.3% of the library has one in this group of screens.
UCH37 inh = inhibitors of human UCH37 deubiquitinase, primary screen, biochemical, Ub-AMC cleavage, fluorescence; AID 588478, 2011; purified proteasome/UCH37; inhibition, % (no concentration beside the values); 330,000 tested, 0.33% active; Ubiquitin carboxyl-terminal hydrolase isozyme L5 (Homo sapiens), Q9Y5K5;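 active means mean inhibition over replicate wells above about 20%, limit read from the data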;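 further: 0% = compound-free wells with enzyme and 100% = wells lacking proteasome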
Target sequence (Q9Y5K5 whole entry, looked up): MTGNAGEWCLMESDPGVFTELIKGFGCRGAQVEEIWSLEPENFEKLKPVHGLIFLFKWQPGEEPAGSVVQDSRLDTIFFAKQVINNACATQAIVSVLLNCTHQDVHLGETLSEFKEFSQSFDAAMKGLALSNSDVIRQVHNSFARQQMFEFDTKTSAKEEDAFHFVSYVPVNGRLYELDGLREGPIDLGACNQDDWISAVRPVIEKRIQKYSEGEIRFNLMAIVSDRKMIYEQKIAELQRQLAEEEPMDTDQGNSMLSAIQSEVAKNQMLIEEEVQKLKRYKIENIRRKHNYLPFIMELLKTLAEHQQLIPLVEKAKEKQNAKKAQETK
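Material: human UCH37 enzyme supplied as purified proteasome complex / Amount: 0.15 nM proteasome as dispensed / Buffer or medium: pH 7.4 Tris-HCl (50 mM) with ovalbumin, ATP-MgCl2, DTT / Times: preincubation 30 min, reaction 25 min, room temperature / Technique: AMC fluorescence from Ub-AMC cleavage, excitation 355 nm, emission 460 nm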
Fh CTSL1 inh = Fasciola hepatica cathepsin L1 inhibitors, primary screen, counter-screen for PFM18AAP inhibitor project, biochemical, QFRET, fluorogenic peptide substrate | inhibition, % at 5.96 µM | 300,000 tested, 0.49% active | AID 1906, 2009 | recombinant F. hepatica cathepsin L1, Z-Leu-Arg-MCA fluorescence;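 active means inhibition above the mean of all tested compounds plus 3 SD, set per screening campaign, cut at about 17% in these data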;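 further: 0% = plate median of test compound wells and 100% = 1 µM Z-Phe-Ala-diazomethylketone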
PP5 inh = PP5 phosphatase inhibitors, primary screen, biochemical, fluorescence; Serine/threonine-protein phosphatase 5 (Homo sapiens), P53041; purified PP5c, OMFP substrate fluorescence; inhibition, % at 6.7 µM; 320,000 tested, 0.18% active; AID 1987, 2009;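 active means inhibition above the campaign's mean inhibition across all tested compounds plus 3 SD, cut at about 9.5% in these data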;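 further: 0% = DMSO only and 100% = 100 µM cantharidin control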
UBC13 inh = UBC13 polyubiquitin chain formation inhibitors, primary screen, biochemical, TR-FRET, uHTS | inhibition, % at 20 µM | AID 485273, 2010 | 330,000 tested, 0.47% active; in the data active means inhibition above about 45%, passing the limit was not always enough
PREPL inhibitor = PREPL enzyme inhibitors, primary screen, biochemical, fluorescence polarization; Prolyl endopeptidase-like (Homo sapiens), Q4J6C6; inhibition, % at 5.96 µM; recombinant PREPL, fluorescence polarization activity-based probe; 320,000 tested, 0.68% active; in the data active means inhibition above about 43%;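 further: 0% = enzyme with DMSO and 100% = wells lacking enzyme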
PP1 counter = PP1-alpha phosphatase inhibitors, primary screen, counter-screen for PP5 inhibitor project, biochemical, fluorescence, OMFP substrate, single point; purified PP1alpha; inhibition, % at 6.7 µM; 320,000 tested, 0.9% active; AID 2235, 2010;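 active means inhibition above the mean inhibition of all tested compounds plus 3 SD, computed separately for each screening campaign, cut at about 15% in these data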
Target sequence (P62136 whole entry, looked up): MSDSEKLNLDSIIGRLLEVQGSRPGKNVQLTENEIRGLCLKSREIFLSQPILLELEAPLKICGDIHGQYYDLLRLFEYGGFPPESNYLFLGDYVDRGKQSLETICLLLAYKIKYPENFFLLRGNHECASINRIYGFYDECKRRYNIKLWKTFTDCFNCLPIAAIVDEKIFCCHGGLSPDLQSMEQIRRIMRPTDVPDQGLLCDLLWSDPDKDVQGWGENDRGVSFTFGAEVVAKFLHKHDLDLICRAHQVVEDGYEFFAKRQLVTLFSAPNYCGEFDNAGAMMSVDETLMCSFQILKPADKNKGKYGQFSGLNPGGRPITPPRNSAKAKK
PP1 confirm = PP1 phosphatase inhibitors, confirmation, biochemical, fluorescence, OMFP substrate, triplicate. AID 2358, 2010. inhibition, % at 6.7 µM. purified PP1alpha. shares compounds with PP1 counter. 1,900 tested, 52% active;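 active means mean PP1 inhibition above a set limit taken from the earlier primary screen, cut at about 15% in these data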
PP5 counter = PP5 phosphatase inhibition by PP1 hits, confirmation, counter-screen for PP1 inhibitor project, biochemical, fluorescence, triplicate | shares compounds with PP1 counter | purified PP5c, OMFP fluorescence | inhibition, % at 6.7 µM | 1,900 tested, 4% active | AID 2360, 2010;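 active means mean PP5 inhibition over triplicate wells above about 9.5% taken from the earlier PP1 screen, limit read from the data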
* = called active by the depositor; i = inactive; ? = inconclusive; · = no result given.

SMILES | UCH37 inh | Fh CTSL1 inh | PP5 inh | UBC13 inh | PREPL inhibitor | PP1 counter | PP1 confirm | PP5 counter
O=C(COc1ccccc1Cl)Nc1ccc(N2CCCC2)cc1 | -3 | -2 | 4 | -13 | 11 | 28* | -2 | -4
FC(F)(F)c1cnc(-c2cnc(-c3ccccn3)nc2)c(Cl)c1 | 2 | -1 | 0 | -4 | 13 | 8 | · | ·
COc1cc(N)c(Cc2nccc3cc(OC)c(OC)cc23)cc1OC | 1 | 0 | 3 | -6 | 13 | 0 | · | ·
N#CC1=C2Sc3ccccc3N2CCCC1=O | 5 | 2 | -1 | -1 | -9 | 56* | -3 | -4
c1ccc(Nc2nnc(-c3cccc4ccccc34)o2)cc1 | -15 | 2 | 2 | 9 | -3 | -3 | · | ·
O=C(CC1S/C(=N/N=C/c2c[nH]c3ccc(OCc4ccccc4)cc23)NC1=O)Nc1ccccc1 (stereo not drawn) | · | 1 | 3 | -23 | 15 | 24* | 24* | -6
O=C(NNC(=O)c1cccnc1SCc1cccc([N+](=O)[O-])c1)c1ccccn1 | 2 | -2 | -1 | 18 | 10 | 20* | 19* | -5
O=C1CC(c2ccccc2)=NN1c1nc(-c2ccccc2)cs1 | 2 | 1 | -2 | -20 | 23 | 20* | 4 | 2
CC(C)[C@@H](C(=O)OCC(=O)Nc1ccc2c(c1)OCO2)N1C(=O)c2ccccc2C1=O | 3 | -1 | -1 | -2 | -31 | 1 | · | ·
CCOC(=O)C1=C(CSc2nc3ccccc3s2)NC(=O)NC1c1cc(C)ccc1C (stereo not drawn) | 3 | 9 | 4 | 2 | -4 | 23* | 8 | -1
NC(=S)NN=Cc1ccc(C(F)(F)F)cc1 | 0 | · | · | · | · | · | · | ·
CCOC(=O)c1ccc(NS(=O)(=O)c2ccc(Cl)nc2)cc1 | -4 | 3 | -3 | 4 | -3 | -54 | 2 | 2
CN(C)c1ccc(C=NNC(=O)c2ccc(NC(=O)c3ccccc3)cc2)cc1 | -181 | · | · | · | · | · | · | ·
Cc1ccc(-c2nn(-c3ccccc3)c3[nH]c(=O)c(CNCc4ccccc4)cc23)cc1 | -15 | -2 | 4 | -2 | 25 | 27* | 27* | -3
O=C(NN=Cc1ccc([N+](=O)[O-])cc1)c1ccc(COc2ccccc2-c2ccccc2)cc1 | 8 | · | · | · | · | · | · | ·
COc1ccc(CNCC(O)COc2ccc(C(C)(C)c3ccccc3)cc2)cc1 (stereo not drawn) | 3 | 1 | 3 | 36 | -10 | 24* | 12 | 3
COc1cccc(CNC(=O)c2ccccc2SCC(=O)N2CCCC2)c1 | -1 | -4 | 0 | 5 | 9 | 26* | -5 | -6
O=C(CNC(=O)c1ccc2c(c1)OCO2)NN=Cc1cc(Br)ccc1O | 3 | · | · | · | · | · | · | ·
Cc1ccccc1OCC(=O)Nc1nc(-c2ccncc2)cs1 | 0 | · | 0 | 8 | -11 | 4 | · | ·
CCn1cc(C(=O)O)c(=O)c2cc(F)c(N3CCN(S(=O)(=O)c4ccc(Br)cc4)CC3)cc21 | · | 3 | 0 | ? | 0 | 19* | 41* | -1
COc1ccc(C=NN2C(=O)CN(C(=O)c3ccccc3)C2c2ccc(OC)cc2)cc1 (stereo not drawn) | 3 | · | · | · | · | · | · | ·
CN(C)c1cc(NN=Cc2ccccc2)nc(N(C)C)n1 | 3 | · | · | · | · | · | · | ·
Oc1c(C(Nc2ccccn2)c2cccnc2)cc(Cl)c2cccnc12 (stereo not drawn) | 0 | 1 | 3 | -27 | 11 | 22* | 19* | -3
Cc1cc(N2C(=O)C(O)=C(C(=O)c3ccc(C)o3)C2c2ccc([N+](=O)[O-])cc2)no1 (stereo not drawn) | 9 | 3 | 4 | -3 | 4 | 18* | 14 | 0
COc1ccc(CC2S/C(=N/N=Cc3ccccc3O)NC2=O)cc1 (stereo not drawn) | 1 | · | · | · | · | · | · | ·
SMILES | UCH37 inh | Fh CTSL1 inh | PP5 inh | UBC13 inh | PREPL inhibitor | PP1 counter | PP1 confirm | PP5 counter
O=C(O)c1ccc(/C=C2\SC(=S)N(NC(=O)c3ccccc3[N+](=O)[O-])C2=O)cc1 | 17 | · | · | -13 | · | · | · | ·
COc1ccc(OCc2nnc(SCC(=O)Nc3ccc(C)cc3)o2)cc1 | 1 | -8 | -1 | -5 | 11 | 2 | · | ·
CCCCCCC[C@H](N)[C@H](O)C(=O)N(C)[C@@H](CCS(C)=O)C(=O)N[C@@H](Cc1ccc(O)cc1)C(=O)N[C@@H](Cc1ccc(O)cc1)C(=O)O (stereo partly drawn) | -1 | -1 | 88* | -5 | -1 | 95* | 95* | 86*
CC(CC(=O)NC12CC3CC(CC(C3)C1)C2)=NNC(=O)c1cnccn1 | 0 | · | · | · | · | · | · | ·
COc1ccc(C(NC(=O)c2cccnc2)c2cc(Cl)c3cccnc3c2O)cc1OC (stereo not drawn) | -2 | -2 | 1 | -26 | 21 | 34* | 22* | -2
Cc1ccc(C(=O)N/N=C/C=C/c2ccccc2)o1 | · | 7 | -1 | -5 | 11 | 4 | · | ·
Cc1c(NC(=O)c2cccnc2C(=O)O)cccc1C(=O)O | 0 | 0 | 0 | 0 | 8 | 25* | 0 | 3
COc1cccc(C=Nn2c(N)c(S(=O)(=O)c3cccs3)c3nc4ccccc4nc32)c1 | -124 | · | · | · | · | · | · | ·
O=C1c2c(O)cccc2Cc2cccc(O)c21 | 3 | 3 | 2 | -24 | 1 | 35* | 29* | -3
O=C(CNC(=O)c1ccccc1Br)NN=Cc1cccs1 | 3 | · | · | · | · | · | · | ·
COc1cc2c(cc1OC)CN(c1nc(CN3CCCCC3)nc3sc4c(c13)CCCC4)CC2 | -3 | 1 | 4 | 15 | 31 | 18* | -2 | -5
Cc1cc(-c2csc(N)n2)c(C)n1CCc1ccccc1 | 5 | 3 | 0 | 6 | 37 | 21* | 20* | -1
Cc1nc2ccccc2c(=O)n1NC(=O)c1ccc(C(C)(C)C)cc1 | 0 | -1 | 3 | 39 | -7 | 1 | · | ·
O=C(NN=Cc1c[nH]c2ccc(Br)cc12)c1ccn(Cc2ccc(Cl)cc2)n1 | 0 | · | · | · | · | · | · | ·
N#Cc1ccc(NN=Cc2cn(-c3ccccc3)nc2-c2ccccc2)c([N+](=O)[O-])c1 | 13 | · | · | · | · | · | · | ·
Cc1cccc(N=Nc2ccc(O)c3ncccc23)c1 | 9 | 2 | 2 | -168 | 12 | 29* | 29* | -1
CCCCC(CC)C(=O)Nc1cc(C(=O)NCc2ccc(C)cc2)ccc1N1CCC2(CC1)CC(c1ccccc1)=NO2 (stereo not drawn) | 3 | -1 | -2 | -45 | 31 | 19* | 13 | 0

Screens (PubChem BioAssay)
